Measured values as given in ChEMBL document CHEMBL1275265, “Synthesis and biological evaluation of N-antipyrine-4-substituted amino-3-chloromaleimide derivatives” (Eur J Med Chem, 2010).
In brackets after ≈: the same amount, converted by molar mass. Activity calls are given as the source filed them. The calls are words filed in the database; no cut-off is given here.

Assays:
[1] = system: Streptococcus agalactiae; test: Antibacterial activity against Streptococcus agalactiae ATCC 13813 at < 100 ug/mL by agar dilution method; assay type: functional
Procedure, shortened: (§1)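 Agar dilution on 1 mL Mueller-Hinton agar slants. Compounds were serially two-fold diluted in DMSO (final DMSO ≤2%) to give 10–100 µg/mL in the medium. Bacteria were grown on MHA at 35 °C for 24 h, suspended in 0.86% saline at 1.5 × 10^8 cell/mL (0.5 McFarland), and 1 µL was added per slant. Slants were incubated at 35 °C. Drug-free blank included; each assay run three times; MIC recorded.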

[2] = system: Bacillus cereus; test: Antibacterial activity against Bacillus cereus ATCC 14579 at < 100 ug/mL by agar dilution method; assay type: functional; procedure, shortened: as §1
[3] = system: Staphylococcus saprophyticus; test: Antibacterial activity against Staphylococcus saprophyticus ATCC 35552 at < 100 ug/mL by agar dilution method; assay type: functional, organism-based; procedure, shortened: as §1
[4] = system: Staphylococcus aureus; test: Antibacterial activity against Staphylococcus aureus ATCC 6538P at < 100 ug/mL by agar dilution method; assay type: functional, organism-based; procedure, shortened: as §1
[5] = system: Escherichia coli; test: Antibacterial activity against Escherichia coli ATCC 11775 at < 100 ug/mL by agar dilution method; assay type: functional, organism-based; procedure, shortened: as §1
[6] = system: Mus musculus; test: Antinociceptive activity in Swiss mouse assessed as inhibition of acetic acid-induced abdominal contraction at 0.1 to 100 mg/kg, ip administered 30 mins before acetic acid challenge measured after 20 mins relative to control; assay type: functional, Abdominal cavity; details: dose mg/kg 0.1-100; route intraperitoneal
Procedure, shortened: (§2)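 Writhing dose-response in mice: compounds at 0.1–10 mg/kg and standard drugs at 10–100 mg/kg, i.p. in Tween 80/saline, 30 min before i.p. 0.6% acetic acid. Constrictions and stretches were counted for 20 min at 20–22 °C, with six to eight animals per group. ID50 (dose halving the response versus control) was given as geometric mean with 95% confidence limits.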

[7] = system: Mus musculus; test: Antinociceptive activity in Swiss mouse assessed as inhibition of acetic acid-induced writhing at 10 mg/kg, ip administered 30 mins before acetic acid challenge measured after 20 mins relative to control; assay type: functional; details: route intraperitoneal
Procedure, shortened: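 Mice were given 10 mg/kg i.p. in Tween 80/0.9% NaCl (Tween ≤5%) 30 min before i.p. 0.6% acetic acid, at 20–22 °C. Abdominal constrictions plus hind-limb stretching were counted cumulatively over 20 min in individual funnels. Groups of six, randomized and blinded. Inhibition was calculated versus vehicle controls (10 ml/kg i.p.); ANOVA with Dunnett's test.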

[8] = system: Enterobacter cloacae; test: Antibacterial activity against Enterobacter cloacae ATCC 35030 at < 100 ug/mL by agar dilution method; assay type: functional, organism-based; procedure, shortened: as §1
[9] = system: Bacillus subtilis; test: Antibacterial activity against Bacillus subtilis ATCC 23858 at < 100 ug/mL by agar dilution method; assay type: functional, organism-based; procedure, shortened: as §1
[10] = system: Salmonella typhimurium; test: Antibacterial activity against Salmonella Typhimurium ATCC 14028 at < 100 ug/mL by agar dilution method; assay type: functional, organism-based; details: Salmonella enterica subsp. enterica serovar Typhimurium; procedure, shortened: as §1
[11] = species: Mus musculus; test: Antinociceptive activity in mouse assessed as inhibition of acetic acid-induced writhing; assay type: functional; details: read-out: ID50 (the source's name)
[12] = system: Mus musculus; test: Antinociceptive activity in ip dosed Swiss mouse assessed as inhibition of acetic acid-induced abdominal contraction administered 30 mins before acetic acid challenge measured after 20 mins; assay type: functional; details: Abdominal cavity, read-out: ID50 (the source's name); procedure, shortened: as §2
[13] = system: Staphylococcus aureus; test: Antibacterial activity against Staphylococcus aureus ATCC 6538P by agar dilution method; assay type: functional
[14] = system: Pseudomonas aeruginosa; test: Antibacterial activity against Pseudomonas aeruginosa ATCC 27853 at < 100 ug/mL by agar dilution method; assay type: functional, organism-based; procedure, shortened: as §1
[15] = system: Proteus mirabilis; test: Antibacterial activity against Proteus mirabilis ATCC 25933 at < 100 ug/mL by agar dilution method; assay type: functional, organism-based; procedure, shortened: as §1
[16] = system: Mus musculus; test: Ratio of metamizole ID50 to compound ID50 for inhibition of acetic acid-induced abdominal contraction in ip dosed Swiss mouse; assay type: functional, Abdominal cavity
[17] = system: Mus musculus; test: Ratio of acetyl salicylic acid ID50 to compound ID50 for inhibition of acetic acid-induced abdominal contraction in ip dosed Swiss mouse; assay type: functional, Abdominal cavity
[18] = system: Mus musculus; test: Ratio of compound to acetyl salicylic acid activity against formalin-induced paw licking activity in Swiss mouse at 10 mg/kg, ip administered 30 mins before formalin challenge measured after 15 to 30 mins; assay type: functional; details: route intraperitoneal
[19] = system: Mus musculus; test: Antinociceptive activity in Swiss mouse assessed as inhibition of formalin-induced paw licking activity at 10 mg/kg, ip administered 30 mins before formalin challenge measured after 15 to 30 mins; assay type: functional; details: route intraperitoneal
Procedure, shortened: (§3)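 Formalin test in mice pretreated i.p. with vehicle or 10 mg/kg test agent 30 min before formalin injection. Animals were acclimatized 5 min in a glass cylinder with an angled mirror. Licking time was recorded for the early phase (0–5 min) and the late phase (15–30 min) after formalin. Values are mean ± S.E.M.; ANOVA with Dunnett's test.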

[20] = system: Mus musculus; test: Antinociceptive activity in Swiss mouse assessed as inhibition of formalin-induced paw licking activity at 10 mg/kg, ip administered 30 mins before formalin challenge measured after 5 mins; assay type: functional; details: route intraperitoneal; procedure, shortened: as §3
[21] = Toxicity in Artemia salina assessed as mortality after 24 hrs; assay type: organism-based; details: in vivo
Procedure, shortened: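 Artemia salina hatched at pH 9.0 (Na2CO3), 25 °C, strong aeration, continuous light (2000 Lux). Phototropic nauplii were collected about 12 h after hatching, and groups of 10 were exposed per well to various compound concentrations for 24 h. Survivors were counted and % deaths calculated.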

Row | Compound | Activity [1] | Activity [2] | Activity [3] | Activity [4] | Activity [5] | inhibition (INH) [6] | inhibition in vivo at 10 mg/kg [7] | Activity [8] | Activity [9] | Activity [10] | ED50 [12] | Activity [14] | Activity [15] | further results
1 | Cc1c(N2C(=O)C(Cl)=C(Cl)C2=O)c(=O)n(-c2ccccc2)n1C | inactive | inactive | inactive | inactive | inactive | 99% | 99% | inactive | inactive | inactive | 10.8 µmol/kg | inactive | inactive | ED50 [11]: 10.8 µmol/kg; MIC [13]: 250 µg/mL (≈ 710 µM)
2 | Cc1c(N2C(=O)C(Cl)=C(Nc3ccc(Cl)c([N+](=O)[O-])c3)C2=O)c(=O)n(-c2ccccc2)n1C | inactive | inactive | inactive | inactive | inactive | 98.5% | 98.5% | inactive | inactive | inactive | 1.29 µmol/kg | inactive | inactive | Ratio [16]: 126; Ratio [17]: 103; Ratio [18]: 6; inhibition in vivo at 10 mg/kg [19]: 49%; inhibition in vivo at 10 mg/kg [20]: 19.6%; LC50 at 24 h [21]: 94.2 µg/mL (≈ 193 µM)
